Measured values taken from PubChem BioAssay.
Activity calls are given as the source filed them.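 The calls were made as follows, unless noted: active = fluorescence slope higher than the sample average by over 3 SD (cut at about -0.22 in these data, passing the limit was not always enough); inactive = the rest.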

What was measured:
[1] = inhibitors of TNFa-induced NFkB p65 translocation, primary screen, imaging, HUVEC, MLSMR starter and 10KST1 sets (AID 438;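 active = inhibition above 20% together with a positive visual image hit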;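 also: compound added about 3h40 before a 20 min TNFalpha stimulation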;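 as to inhibition: signal is the nuclear over cytoplasmic p65 intensity ratio per well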); settings: HUVEC TNFa-induced p65 nuclear translocation; cell count: measured here: nuclei count (cytotoxicity indicator), at 2.08 µM; inhibition: at 2 µM, stronger effect = higher value, 0% TNFa-plus-vehicle, 100% no-TNFa wells
[2] = reduction of polyQ htt aggregates in cells – imaging, exon1htt(103Q)mCFP cells, high-content imaging, primary screen (AID 483;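 active = visual image review flags a hit and inhibition of aggregation exceeds 20%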;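 also: compound exposure lasted 3 days before fixation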;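 as to nuclei count: percent of the per-plate median nuclei count of sample wells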); settings: exon1htt(103Q)mCFP cell line, aggregate imaging, at 2 µM; inhibition of aggregation: stronger effect = higher value; nuclei count: measured here: cell count, toxicity
[3] = endothelial E-selectin expression blockers – imaging, HUVEC, immunofluorescence, MLSMR starter and 10KST1 sets, primary screen (AID 487;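 active = visually confirmed hit in the image check and inhibition above 20%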;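 as to inhibition: signal is fraction of cell area covered by stained E-selectin grains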;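 as to nuclei count: 100% = median nuclei count of all wells on the same plate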); settings: HUVEC TNFalpha-induced E-selectin immunofluorescence imaging, at 2 µM; inhibition: stronger effect = higher value; nuclei count: measured here: cell number, toxicity
[4] = target: Voltage-gated potassium channel subunit beta-2 (Rattus norvegicus) (UniProt P62483); test: inhibitors of rat Kvbeta2 reductase activity – biochemical, NADPH fluorescence, primary screen (AID 622); settings: recombinant KvBeta, 4-cyanobenzaldehyde reduction, at 10 µM, stronger effect = higher value;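 also: slope of raw intensity against log time taken from 70 to 1610 s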
Chain of Voltage-gated potassium channel subunit beta-2 (Rattus norvegicus) (P62483 whole entry, looked up): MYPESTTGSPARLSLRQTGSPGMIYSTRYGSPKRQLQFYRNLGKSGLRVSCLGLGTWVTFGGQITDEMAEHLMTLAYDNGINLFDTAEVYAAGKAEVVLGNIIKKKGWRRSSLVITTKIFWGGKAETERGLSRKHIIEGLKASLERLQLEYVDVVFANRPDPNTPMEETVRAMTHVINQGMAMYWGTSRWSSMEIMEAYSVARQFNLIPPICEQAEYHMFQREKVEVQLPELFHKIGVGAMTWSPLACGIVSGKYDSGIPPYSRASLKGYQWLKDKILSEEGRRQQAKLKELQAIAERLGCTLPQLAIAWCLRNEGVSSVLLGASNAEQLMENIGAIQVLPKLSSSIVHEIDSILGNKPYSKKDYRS

[5] = target: Voltage-gated potassium channel subunit beta-2 (Rattus norvegicus) (UniProt P62483); test: enhancers of rat Kvbeta2 NADPH turnover – biochemical, NADPH fluorescence, primary screen (AID 623;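 active = NADPH fluorescence slope more negative than the mean of all samples by about 3 SD, 99.7% confidence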;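 also: fluorescence intensity change per second fitted from 20 to 320 s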); settings: Recombinant KvBeta, NADPH fluorescence decrease slope, 10 min; at 10 µM; stronger effect = lower value
[6] = target: Alpha-2C adrenergic receptor (Homo sapiens) (UniProt P18825); test: compounds altering alpha2C-coupled GIRK flux – cell-based, HEK293 alpha2C/GIRK1/2, thallium flux, primary screen (AID 624;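 active = fluorescence slope after compound addition differing from the mean of all screened samples at 99.7% confidence, in either direction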;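 also: slope of fluorescence ratio to pre-addition baseline per second over 15 to 24 s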); settings: thallium flux BTC fluorescence, at 10 µM, actives lie on both sides
Chain of Alpha-2C adrenergic receptor (Homo sapiens) (P18825 whole entry, looked up): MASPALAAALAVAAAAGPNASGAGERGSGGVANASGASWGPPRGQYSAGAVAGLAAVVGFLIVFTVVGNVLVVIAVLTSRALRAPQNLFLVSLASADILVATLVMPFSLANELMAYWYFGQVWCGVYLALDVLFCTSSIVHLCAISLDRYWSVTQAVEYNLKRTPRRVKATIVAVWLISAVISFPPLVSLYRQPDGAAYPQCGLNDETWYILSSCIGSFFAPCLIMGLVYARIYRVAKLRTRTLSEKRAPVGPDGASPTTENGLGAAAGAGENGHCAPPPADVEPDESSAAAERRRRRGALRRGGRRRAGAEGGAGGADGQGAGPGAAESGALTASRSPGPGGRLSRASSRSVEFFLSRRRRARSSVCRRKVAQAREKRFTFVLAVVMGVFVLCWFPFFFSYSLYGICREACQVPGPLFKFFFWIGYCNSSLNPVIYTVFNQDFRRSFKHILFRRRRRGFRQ

[7] = inhibitors of larval lipid processing in zebrafish, primary screen, whole organism, PED6 fluorescence, gall bladder and intestine (AID 686;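 active = a full or partial loss of lipid-probe fluorescence in the fish gall bladder, intestine or both, judged by eye; inactive = no fluorescence loss, or compound toxic to the fish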;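 also: larvae 5 to 7 days old with five fish per well; signal comes from phospholipase A2 cleavage of quenched PED6 carried via bile; overnight exposure to compound and PED6 before scoring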); settings: Zebrafish larvae PED6 lipid processing, fluorescence scoring; screened at 20 µM (by protocol)
Procedure, shortened: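 Doses: 20 µM single dose. Test system: live zebrafish larvae aged 5-7 days, whole organism. Quantity: five larvae per well. Measured by: By-eye fluorescence microscopy. Reagent: ingested quenched lipid PED6 at 100 nM. Read-out: visual per-well fluorescence inhibition score. Times: overnight exposure of larvae to compound plus PED6.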

[8] = blockers of RIG-like receptor reporter activation – cell-based, Sendai virus stimulus, luciferase, 10K MLSCN set, TLR/RLR signaling modifier project, primary screen (AID 602276;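 active = inhibition at or above 50% at 10 µM; inactive = inhibition below 50%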;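 also: firefly luciferase from ISG56 promoter only with Renilla not read in this screen; 0% = Sendai virus plus DMSO and 100% = medium plus DMSO without virus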); settings: HEK293 RL24 IRF3 luciferase reporter, at 10 µM, stronger effect = higher value
[9] = TLR3 IRF3 reporter activation blockers – cell-based, poly I:C stimulus, luciferase, 10K MLSCN set, primary screen (AID 602277;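 active = inhibition of the reporter signal at or above 50%; inactive = inhibition below 50%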); settings: HEK293-TLR3 RL24 IRF3 luciferase reporter, at 10 µM, stronger effect = higher value

Row | Structure (SMILES) | cell count [1] | inhibition [1] | inhibition of aggregation [2] | nuclei count [2] [%] | inhibition [3] | nuclei count [3] [%] | fluorescence slope [4] | NADPH fluorescence slope [5] | slope [6] | outcome [7] | inhibition [8] | inhibition [9]
1 | Cc1nnc(SCc2cccc(Oc3ccccc3)c2)n1N | 701 | -4.2% (inactive) | 2.8% (inactive) | 108 | -59.1% (inactive) | 105 | -0.384 (inactive) | -3e-05 (inactive) | 0.00543 (inactive) | inactive | -4.43% (inactive) | 98.8% (active)
2 | Cc1ccc(S(=O)(=O)N2CCN(C(=O)CSc3nc4ccccc4c(=O)[nH]3)CC2)c(C)c1 | 541 | -30.9% (inactive) | -12.7% (inactive) | 113 | -13.1% (inactive) | 130 | -0.331 (inactive) | 1.8e-05 (inactive) | 0.00493 (inactive) | inactive | 8.86% (inactive) | 4.21% (inactive)
3 | Cc1ccc(S(=O)(=O)N(CC(=O)N2CCC(C(N)=O)CC2)Cc2ccc(F)cc2)cc1 | 473 | 3.5% (inactive) | -8.5% (inactive) | 91.9 | 34.4% (inactive) | 110 | -0.361 (inactive) | -6.9e-05 (inactive) | 0.00526 (inactive) | inactive | 10.4% (inactive) | 15.9% (inactive)
4 | CCCCCCn1c(CN2CCCC(C)C2)nc2c1c(=O)n(C)c(=O)n2C (stereo not given) | 302 | -3.8% (inactive) | -10.6% (inactive) | 104 | -46.9% (inactive) | 114 | -0.396 (inactive) | -4.7e-05 (inactive) | 0.00516 (inactive) | inactive | 17.5% (inactive) | 9.02% (inactive)
5 | COc1ccc(COC(=O)c2n[nH]c3ccccc23)cc1F | 380 | 3.9% (inactive) | -16% (inactive) | 125 | -1.8% (inactive) | 107 | -0.444 (inactive) | -5.5e-05 (inactive) | 0.00618 (inactive) | inactive | -16.1% (inactive) | -49.8% (inactive)
6 | O=C(COC(=O)CCOc1ccccc1)Nc1ccc(Cl)cn1 | 723 | 5.7% (inactive) | -12.2% (inactive) | 101 | 35.5% (inactive) | 88.1 | -0.489 (inactive) | -1.8e-05 (inactive) | 0.00492 (inactive) | inactive | 5.25% (inactive) | 8.02% (inactive)
7 | CC1Cc2ccccc2N1CC(=O)NC(=O)NCc1ccco1 (stereo not given) | 441 | -2.6% (inactive) | 9.8% (inactive) | 91.7 | 2.3% (inactive) | 109 | -0.436 (inactive) | -9.5e-06 (inactive) | 0.00524 (inactive) | inactive | 16.6% (inactive) | 19% (inactive)
8 | CCCn1c(=O)c(C(=O)NCc2ccccn2)c(O)c2ccccc21 | 345 | 4.2% (inactive) | -20.9% (inactive) | 111 | -32.3% (inactive) | 108 | -0.403 (inactive) | -9e-05 (inactive) | 0.00521 (inactive) | inactive | -22.2% (inactive) | -53.3% (inactive)
9 | CCN(CC(=O)Nc1ccc2c(c1)OCCO2)Cc1cc(=O)oc2cc(C)c(C)cc12 | 337 | -9.6% (inactive) | 8.8% (inactive) | 96.4 | -2.6% (inactive) | 119 | -0.474 (inactive) | -3.1e-05 (inactive) | 0.00545 (inactive) | inactive | 25.7% (inactive) | 16.9% (inactive)
10 | COC(=O)Cn1cnc2sc(C)c(S(=O)(=O)N3CCC(C)CC3)c2c1=O | 543 | -2.4% (inactive) | -10.1% (inactive) | 106 | -31.1% (inactive) | 101 | -0.473 (inactive) | -2.3e-05 (inactive) | 0.00523 (inactive) | inactive | 6.12% (inactive) | 8.67% (inactive)
11 | CCN(C(=O)c1cccs1)c1nnc(-c2ccncc2)s1 | 737 | -7.1% (inactive) | -14.4% (inactive) | 104 | -80% (inactive) | 115 | -0.374 (inactive) | -7.1e-05 (inactive) | 0.00498 (inactive) | inactive | -7.04% (inactive) | -41.1% (inactive)
12 | O=C(c1cccnc1)N1CCN(C(=O)c2ccccc2F)CC1 | 343 | 1% (inactive) | -7.4% (inactive) | 97.7 | -6% (inactive) | 114 | -0.353 (inactive) | -3.8e-05 (inactive) | 0.00512 (inactive) | inactive | -1.4% (inactive) | 99.3% (active)
13 | CSc1nnc(-c2ccccc2)n1C | 645 | -13.1% (inactive) | -35.1% (inactive) | 111 | -16.6% (inactive) | 108 | -0.398 (inactive) | -6.9e-06 (inactive) | 0.00519 (inactive) | inactive | 16.8% (inactive) | 17.4% (inactive)
14 | CCOC(=O)C1CCN(CC(=O)c2c(C)[nH]c3ccccc23)CC1 | 669 | 3.9% (inactive) | -5.8% (inactive) | 99.6 | 11.6% (inactive) | 102 | -0.421 (inactive) | -1.5e-05 (inactive) | 0.00551 (inactive) | inactive | -3.58% (inactive) | 15.2% (inactive)
15 | CCOc1nc(NCCC2=CCCCC2)nc(N2CCOCC2)n1 | 450 | 2.7% (inactive) | 6.3% (inactive) | 84 | -23.8% (inactive) | 96.5 | -0.364 (inactive) | -5.8e-05 (inactive) | 0.00441 (inactive) | inactive | 10.2% (inactive) | 5.8% (inactive)
16 | O=C(NCc1ccco1)c1cc2sccc2n1Cc1ccccc1 | 455 | 5% (inactive) | 8.8% (inactive) | 114 | -33.7% (inactive) | 110 | -0.463 (inactive) | 5.4e-05 (inactive) | 0.00405 (inactive) | inactive | -19.7% (inactive) | -28.5% (inactive)
17 | CC(=O)Nc1nnc(SCC(=O)NCC2CCCO2)s1 (stereo not given) | 415 | 6% (inactive) | -1.3% (inactive) | 102 | -123% (inactive) | 110 | -0.413 (inactive) | -3.1e-05 (inactive) | 0.00542 (inactive) | inactive | -10.9% (inactive) | -9.89% (inactive)
18 | COc1ccc(Br)cc1-c1noc(-c2ccccc2)n1 | 357 | 3% (inactive) | -25.4% (inactive) | 102 | -51.1% (inactive) | 109 | -0.371 (inactive) | -6.1e-05 (inactive) | 0.00662 (inactive) | inactive | 13.4% (inactive) | 99.2% (active)
19 | O=C1c2ccccc2NC(c2cccc(F)c2)N1Cc1ccco1 (stereo not given) | 586 | -32.4% (inactive) | 10.2% (inactive) | 106 | -0.5% (inactive) | 107 | -0.308 (inactive) | -2.7e-05 (inactive) | 0.00344 (inactive) | inactive | 16.4% (inactive) | 17.8% (inactive)
20 | C=CCOc1ccc(CN(C)CC(=O)N(CC(C)C)c2c(N)n(CC(C)C)c(=O)[nH]c2=O)cc1 | 492 | 8.3% (inactive) | -8.7% (inactive) | 101 | -77.8% (inactive) | 123 | -0.452 (inactive) | -4.3e-05 (inactive) | 0.00414 (inactive) | inactive | 21.6% (inactive) | 19.4% (inactive)
21 | Cc1cc(C(=O)N2CCCc3ccccc32)no1 | 312 | -4.5% (inactive) | 13% (inactive) | 77.3 | -10.5% (inactive) | 89.2 | -0.39 (inactive) | -4.1e-06 (inactive) | 0.00507 (inactive) | inactive | -8.74% (inactive) | -14.5% (inactive)
22 | Cn1c(-c2ccccc2)cnc1SCc1nc2ccccc2c(=O)[nH]1 | 428 | 0.8% (inactive) | -3.4% (inactive) | 119 | -80.8% (inactive) | 109 | -0.379 (inactive) | -6.5e-05 (inactive) | 0.00544 (inactive) | inactive | 11.1% (inactive) | -54% (inactive)
23 | O=C(NCc1cccs1)c1cc2c(s1)CS(=O)(=O)C2 | 618 | -3% (inactive) | -17.1% (inactive) | 101 | -42.8% (inactive) | 113 | -0.32 (inactive) | -4.2e-06 (inactive) | 0.00763 (inactive) | inactive | 23.3% (inactive) | 87% (active)
24 | CC1(C)C2CCC1(C)C(OC(=O)CSc1nc(N)cc(=O)[nH]1)C2 (stereo not given) | 473 | 6.5% (inactive) | 4% (inactive) | 103 | -343% (inactive) | 136 | -0.367 (inactive) | -4.6e-05 (inactive) | 0.00448 (inactive) | inactive | 3.84% (inactive) | 8.04% (inactive)
25 | CC(C)C(CO)NC(=O)CC(=O)NC(CO)C(C)C (stereo not given) | 627 | -5.6% (inactive) | 4.9% (inactive) | 82.3 | 48.7% (inactive) | 35.5 | -0.392 (inactive) | -5.1e-05 (inactive) | 0.00488 (inactive) | inactive | 9.94% (inactive) | 12.2% (inactive)
